Measurements published in ChEMBL document CHEMBL1147678, “Discovery of a potent, nonpolyglutamatable inhibitor of glycinamide ribonucleotide transformylase” (J Med Chem, 2006).

Tests used:
[1] = biological target: Bifunctional purine biosynthesis protein ATIC (Homo sapiens, UniProt P31939); assay: Inhibition of human recombinant AICAR Tfase
Procedure, shortened: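 Recombinant human AICAR Tfase assayed by a previously described method. Reaction kinetics were followed for 2 min after initiation. Ki was derived from Dixon plots.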

CCRF-CEM [2] = assay: Antiproliferative activity against human CCRF-CEM cell line in presence of hypoxanthine; assay type: functional, cell-based
CCRF-CEM [3] = assay: Antiproliferative activity against human CCRF-CEM cell line; assay type: functional, cell-based
Procedure, shortened: (§1)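 CCRF-CEM human leukemia cells (parental or variant line) were continuously exposed to the test compounds for 72 h, and growth inhibition was then measured.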

CCRF-CEM [4] = assay: Antiproliferative activity against human CCRF-CEM cell line in presence of thymidine; assay type: functional, cell-based
[5] = biological target: T1, Trifunctional purine biosynthetic protein adenosine-3 (Homo sapiens, UniProt P22102); assay: Inhibition of human recombinant GAR Tfase
T1 sequence (P22102 whole entry): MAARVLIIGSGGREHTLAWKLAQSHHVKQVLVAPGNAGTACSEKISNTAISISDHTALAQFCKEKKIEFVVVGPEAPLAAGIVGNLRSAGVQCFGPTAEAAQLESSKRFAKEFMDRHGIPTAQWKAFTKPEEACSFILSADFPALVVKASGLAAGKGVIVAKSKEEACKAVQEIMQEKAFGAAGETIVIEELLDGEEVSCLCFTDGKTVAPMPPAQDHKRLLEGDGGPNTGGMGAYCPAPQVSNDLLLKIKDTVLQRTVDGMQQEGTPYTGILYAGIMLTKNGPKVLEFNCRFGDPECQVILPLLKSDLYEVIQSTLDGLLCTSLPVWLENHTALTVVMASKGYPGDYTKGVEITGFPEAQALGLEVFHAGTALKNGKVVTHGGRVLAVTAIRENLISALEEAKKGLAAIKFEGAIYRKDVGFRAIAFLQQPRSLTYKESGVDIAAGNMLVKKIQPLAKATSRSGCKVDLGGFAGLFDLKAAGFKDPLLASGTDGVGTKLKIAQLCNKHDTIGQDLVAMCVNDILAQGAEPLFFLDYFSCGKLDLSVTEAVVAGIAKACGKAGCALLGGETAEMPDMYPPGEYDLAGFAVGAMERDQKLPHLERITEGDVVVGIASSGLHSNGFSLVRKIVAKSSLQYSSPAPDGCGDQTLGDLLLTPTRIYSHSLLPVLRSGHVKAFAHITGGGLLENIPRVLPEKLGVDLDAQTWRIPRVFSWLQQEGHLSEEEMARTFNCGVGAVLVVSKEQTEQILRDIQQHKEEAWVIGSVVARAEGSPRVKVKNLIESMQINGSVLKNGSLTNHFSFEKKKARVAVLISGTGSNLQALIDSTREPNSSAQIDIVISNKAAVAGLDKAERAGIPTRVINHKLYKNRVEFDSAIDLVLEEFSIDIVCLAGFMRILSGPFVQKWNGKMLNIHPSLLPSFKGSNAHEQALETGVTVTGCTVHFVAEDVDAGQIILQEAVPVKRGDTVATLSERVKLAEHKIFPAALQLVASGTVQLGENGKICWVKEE

CCRF-CEM [6] = assay: Antiproliferative activity against FPGS-deficient CCRF-CEM cell line; assay type: functional, cell-based; conditions: Homo sapiens; procedure, shortened: as §1
CCRF-CEM [7] = assay: Antiproliferative activity against reduced folate carrier-deficient CCRF-CEM cell line; assay type: functional, cell-based; conditions: Homo sapiens; procedure, shortened: as §1

Chain of Bifunctional purine biosynthesis protein ATIC (P31939 whole entry): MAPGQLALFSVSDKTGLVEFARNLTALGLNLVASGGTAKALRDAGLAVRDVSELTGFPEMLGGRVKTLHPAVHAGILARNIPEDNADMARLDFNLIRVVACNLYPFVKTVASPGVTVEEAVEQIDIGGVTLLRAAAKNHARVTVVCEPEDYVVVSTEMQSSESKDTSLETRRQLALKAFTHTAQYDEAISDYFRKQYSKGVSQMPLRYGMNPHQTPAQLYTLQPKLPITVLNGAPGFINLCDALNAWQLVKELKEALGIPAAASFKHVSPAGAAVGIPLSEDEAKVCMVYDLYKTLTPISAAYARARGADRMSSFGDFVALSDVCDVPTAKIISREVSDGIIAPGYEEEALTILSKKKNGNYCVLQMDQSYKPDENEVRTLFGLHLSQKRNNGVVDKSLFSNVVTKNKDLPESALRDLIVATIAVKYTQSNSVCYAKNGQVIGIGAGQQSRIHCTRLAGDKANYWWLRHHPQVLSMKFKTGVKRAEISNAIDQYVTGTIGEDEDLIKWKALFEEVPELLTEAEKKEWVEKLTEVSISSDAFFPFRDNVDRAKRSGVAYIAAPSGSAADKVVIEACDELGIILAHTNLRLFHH

SMILES	Ki [1] [µM]	IC50 (CCRF-CEM [2]) [µM]	IC50 (CCRF-CEM [3]) [µM]	IC50 (CCRF-CEM [4]) [µM]	Ki [5] [µM]	IC50 (CCRF-CEM [6]) [µM]	IC50 (CCRF-CEM [7]) [µM]
Nc1nc(N)c(CCCC(C(=O)C(F)(F)F)c2ccc(C(=O)NCC(=O)O)cc2)c(O)n1 (stereo unspecified)	> 100	> 100	> 100	> 100	21	> 100	> 100
Nc1nc(N)c(CCCC(C(=O)C(F)(F)F)c2ccc(C(=O)NC(CCC(=O)O)C(=O)O)cc2)c(O)n1 (stereo unspecified)	> 100	> 100	0.016	0.017		> 100	> 100
Nc1nc(N)c(CCCC(C(=O)C(F)(F)F)c2ccc(C(=O)NCc3nnn[nH]3)cc2)c(=O)[nH]1 (stereo unspecified)	> 100	> 100	10	30	5	40	30
Nc1nc(N)c(CCCC(C(=O)C(F)(F)F)c2ccc(C(=O)N[C@@H](CCc3nnn[nH]3)C(=O)O)cc2)c(=O)[nH]1 (stereo partly specified)	46	> 100	0.04	0.09	0.13	0.05	10
Nc1nc2c(c(=O)[nH]1)C[C@@H](CCc1ccc(C(=O)N[C@@H](CCC(=O)O)C(=O)O)cc1)CN2 [LOMETREXOL]	> 100	> 100	0.2			25	
